Values joined by “and” are separate entries in the source; they are usually repeats but may differ in a detail not shown here. Equal entries are not always repeated.
Columns and labels:
HepG2 [1] = test: Cytostatic concentration required to inhibit Hep G2 cell proliferation; format: functional; conditions: Homo sapiens
HepG2 [2] = test: Cytostatic concentration required to inhibit Hep G2.2.15 cell proliferation; format: functional, Homo sapiens
How it was run: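 Growth inhibition of HepG2 2.2.15 human hepatoma cells (constitutively HBV-producing) measured; CC50 = 50% cytostatic concentration.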

[3] = tested on: Human immunodeficiency virus 1; test: Effective concentration against human immunodeficiency virus type 1 in CEM cells; format: functional, organism-based; conditions: Human immunodeficiency virus 1, CCRF-CEM
How it was run: (§1)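 HIV-1- and HIV-2-induced cytopathicity in CEM cell cultures, scored at day 4 by microscopic examination of virus-induced giant cell formation; EC50 = concentration inhibiting cytopathicity by 50%.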

[4] = tested on: Human immunodeficiency virus 1; test: Effective concentration against human immunodeficiency virus type 1 in MT-4 cells; format: functional, organism-based, MT4
[5] = tested on: Human immunodeficiency virus 2; test: Effective concentration against human immunodeficiency virus type 2 in CEM cells; format: functional, organism-based; conditions: Human immunodeficiency virus 2, CCRF-CEM; how it was run: as §1
[6] = tested on: Human immunodeficiency virus 2; test: Effective concentration against human immunodeficiency virus type 2 in MT-4 cells; format: functional, organism-based; conditions: Human immunodeficiency virus 2, MT4
CCRF-CEM = test: Cytostatic concentration required to inhibit CEM cell proliferation; format: functional; conditions: Homo sapiens
MT4 = test: Cytostatic concentration required to inhibit MT-4 cell proliferation; format: functional, Homo sapiens
Hepatitis B virus [7] = test: Effective concentration againstHBV in Hep G2.2.15 cells; format: functional, organism-based, HepG2 2.2.15
How it was run: (§2)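 Anti-HBV activity assayed in HepG2 2.2.15 human hepatoma cells, which constitutively produce HBV; EC50 = 50% effective concentration.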

Hepatitis B virus [8] = test: Effective concentration against HBV in Hep G2.2.15 cells; format: functional, organism-based, HepG2 2.2.15; how it was run: as §2
C3H/3T3 = test: Cytostatic concentration required to inhibit C3H/3T3 cell proliferation; format: functional; conditions: Mus musculus
[9] = Apparent half life value in monkey after oral dosage; format: ADME, organism-based; conditions: cercopithecidae, in vivo, read-out: T1/2 app (converted)
How it was run: (§3)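 Female cynomolgus monkeys (three, 2.0-3.2 kg) received the succinate salt at 11.5 mg/kg (17.3 µmol/kg), 2.3 mg/mL in 10% DMSO/90% saline, 5 mL/kg, iv on day 1 and orally on day 8 (1-week washout); fasted overnight to ~4 h postdose. Serial plasma to 24 h, acetonitrile deproteination, LC/MS/MS of prodrug, alaninyl-ABC-MP, ABC-MP, ABC, CBV; noncompartmental analysis.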

[10] = tested on: Human immunodeficiency virus 1; test: Effective concentration against human immunodeficiency virus type 1 in PBL cells; format: functional, organism-based; conditions: Human immunodeficiency virus 1, PBL
[11] = tested on: Moloney murine sarcoma virus; test: Effective concentration against murine moloney sarcoma virus in C3H/3T3 cells; format: functional, organism-based
[12] = tested on: Human immunodeficiency virus 2; test: Effective concentration against human immunodeficiency virus type 2 (ROD) in CEM cells; format: functional, organism-based; conditions: Human immunodeficiency virus 2, CCRF-CEM; how it was run: as §1
Human alphaherpesvirus 1 [13] = test: Effective concentration against thymidine kinase competent herpes simplex virus (HSV-1) in […]; format: functional, organism-based
How it was run: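 Confluent HEL cell cultures inoculated with 100 CCID50 of HSV-1 (KOS), HSV-2 (G) or HSV-1 TK- (B2006, VMW-1837); after 1 h adsorption, residual virus removed and cells incubated with varying compound concentrations; cytopathicity recorded once complete in virus controls; EC50 = concentration inhibiting HSV-induced cytopathicity by 50%.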

[14] = tested on: Human immunodeficiency virus 2; test: Ratio of CC50 to that of EC50 against human immunodeficiency virus type 2 in CEM cells; format: functional, CCRF-CEM
HEL = test: Cytostatic concentration required to inhibit HEL cell proliferation; format: functional; conditions: Homo sapiens
How it was run: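 HEL cell proliferation measured in presence of compound; CC50 = 50% cytostatic concentration inhibiting HEL cell proliferation by 50%.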

[15] = Time of maximum concentration was observed in monkey after oral dosage; format: ADME, organism-based; conditions: cercopithecidae, in vivo; how it was run: as §3
[16] = Area under the plasma concentration-time curve in monkey after peroral dosage; format: ADME; conditions: cercopithecidae, po; how it was run: as §3
[17] = Area under the plasma concentration-time curve in monkey after intravenous dosage; format: ADME; conditions: cercopithecidae; how it was run: as §3
[18] = Terminal elimination half-life in monkey after intravenous dosage; NA = not applicable; format: ADME, organism-based; conditions: cercopithecidae, in vivo; how it was run: as §3
Human alphaherpesvirus 2 = test: Effective concentration against thymidine kinase competent herpes simplex virus (HSV-2) in […]
Human alphaherpesvirus 1 [19] = test: Effective concentration against thymidine kinase deficient herpes simplex virus (HSV-1) in B2006 strain; conditions: Human alphaherpesvirus 1, B2006
Human alphaherpesvirus 1 [20] = test: Effective concentration against thymidine kinase deficient herpes simplex virus (HSV-1) in VMW-1837 strain; conditions: Human alphaherpesvirus 1, VMW-1837
[21] = tested on: Human immunodeficiency virus 1; test: Ratio of CC50 to that of EC50 against human immunodeficiency virus type 1 in CEM cells; format: functional, CCRF-CEM
[22] = Hepatitis B virus, HepG2 2.2.15
[23] = Human immunodeficiency virus 1, MT4

Structure (SMILES)	CC50 (HepG2 [1])	CC50 (HepG2 [2])	EC50 [3]	EC50 ([4]; mt4)	EC50 [5]	EC50 [6]	CC50 (CCRF-CEM)	CC50 (MT4)	EC50 [4, 23]	CC50 (MT4; Homo sapiens, MT4)	EC50 (Hepatitis B virus [8]; [22])	further results
COC(=O)[C@@H](C)NP(=O)(OC[C@@H]1C=C[C@H](n2cnc3c(NC4CC4)nc(N)nc32)C1)Oc1ccccc1 (stereo in doubt; 3a,b)	17 µM	17 µM	0.05 µM	0.2 µM and 0.037 µM	0.05 µM	0.26 µM	13 µM	4.3 µM and 4.6 µM				EC50 (Hepatitis B virus [7]; [22]): 0.55 µM; EC50 (Hepatitis B virus [8]; hepg2 2.2.15): 0.55 µM
COC(=O)CNP(=O)(OC[C@@H]1C=C[C@H](n2cnc3c(NC4CC4)nc(N)nc32)C1)Oc1ccccc1 (stereo partly specified)	58 µM		1.8 µM		2 µM	5.4 µM	> 56 µM		7.2 µM	8.5 µM	1 µM	
COC(=O)[C@@H](C)NP(=O)(OC[C@@H]1C=C[C@H](n2cnc3c(NC4CC4)nc(N)nc32)C1)Oc1ccccc1 (stereo in doubt; 3a)		10 µM		0.027 µM				1 µM				EC50 (Hepatitis B virus [7]; hepg2 2.2.15): 0.4 µM
COC(=O)[C@H](C)NP(=O)(OC[C@@H]1C=C[C@H](n2cnc3c(NC4CC4)nc(N)nc32)C1)Oc1ccccc1 (stereo partly specified)	52 µM		1.4 µM		4.5 µM	4.1 µM	46 µM		3.4 µM	4.5 µM	1.3 µM	
COC(=O)C(C)(C)NP(=O)(OC[C@@H]1C=C[C@H](n2cnc3c(NC4CC4)nc(N)nc32)C1)Oc1ccccc1 (stereo partly specified)	5.5 µM		0.067 µM		0.064 µM	0.11 µM	> 130 µM		0.14 µM	8.1 µM	0.019 µM	
CCOC(=O)[C@@H](C)NP(=O)(OC[C@@H]1C=C[C@H](n2cnc3c(NC4CC4)nc(N)nc32)C1)Oc1ccccc1 (stereo in doubt; 6b)		35 µM		0.14 µM				5 µM				EC50 (Hepatitis B virus [8]; hepg2 2.2.15): 0.27 µM
Nc1nc2c(ncn2[C@H]2C=C[C@@H](CO)C2)c(=O)[nH]1 [CARBOVIR]	150 µM		2 µM		2.3 µM		160 µM				10.5 µM	CC50 (C3H/3T3): > 20 µM; CC50 (HepG2 [2]; Homo sapiens, HepG2): 150 µM; half-life [9]: 6 h; EC50 [10]: 0.03 µM; EC50 [11]: 6 µM; EC50 [12]: 2.3 µM; EC50 (Human alphaherpesvirus 1 [13]): 5 µM; SI [14]: 68; CC50 (HEL): 15 µM; EC50 (Hepatitis B virus [7]; [22]): 10 µM; Tmax [15]: 4.7 h; AUC [16]: 0.4 µM·h; AUC [17]: 0.7 µM·h; T1/2 [18]: Not Active; EC50 (Human alphaherpesvirus 2): 8 µM; EC50 (Human alphaherpesvirus 1 [19]): 50 µM; EC50 (Human alphaherpesvirus 1 [20]): 13 µM
COC(=O)[C@@H](C)NP(=O)(OC[C@@H]1C=C[C@H](n2cnc3c(O)nc(N)nc32)C1)Oc1ccccc1 (stereo partly specified)			1.3 µM				78 µM					CC50 (C3H/3T3): > 20 µM; CC50 (HepG2 [2]; Homo sapiens, HepG2): 200 µM; EC50 [10]: 0.2 µM; EC50 [11]: 8.8 µM; EC50 [12]: 3 µM; EC50 (Human alphaherpesvirus 1 [13]): 480 µM; SI [21]: 41; SI [14]: 26; CC50 (HEL): 160 µM; EC50 (Hepatitis B virus [7]; [22]): 0.51 µM; EC50 (Human alphaherpesvirus 2): 480 µM; EC50 (Human alphaherpesvirus 1 [19]): > 800 µM; EC50 (Human alphaherpesvirus 1 [20]): 480 µM
CCOC(=O)[C@@H](C)NP(=O)(OC[C@@H]1C=C[C@H](n2cnc3c(NC4CC4)nc(N)nc32)C1)Oc1ccccc1 (stereo in doubt; 6a)		7.5 µM		0.0155 µM				0.95 µM				EC50 (Hepatitis B virus [8]; hepg2 2.2.15): 0.2 µM
CCOC(=O)[C@@H](C)NP(=O)(OC[C@@H]1C=C[C@H](n2cnc3c(NC4CC4)nc(N)nc32)C1)Oc1ccccc1 (stereo in doubt; 6a,b)		18 µM		0.0155 µM				4.6 µM				
CCOC(=O)[C@@H](C)NP(=O)(OC[C@@H]1C=C[C@H](n2cnc3c(NC4CC4)nc(N)nc32)C1)Oc1ccccc1 (stereo in doubt; 6)	18 µM		0.07 µM	0.2 µM	0.061 µM	0.21 µM	12 µM	8.6 µM			0.35 µM	
COC(=O)[C@@H](C)NP(=O)(OC[C@@H]1C=C[C@H](n2cnc3c(NC4CC4)nc(N)nc32)C1)Oc1ccccc1 (stereo in doubt; 3b)		35 µM		0.11 µM				4 µM				EC50 (Hepatitis B virus [8]; hepg2 2.2.15): 1.5 µM
C[C@@H](NP(=O)(OC[C@@H]1C=C[C@H](n2cnc3c(NC4CC4)nc(N)nc32)C1)Oc1ccccc1)C(=O)OC(C)(C)C (stereo partly specified)	11 µM		3.7 µM		6 µM	3.4 µM	8.6 µM		6.6 µM	2.1 µM	5 µM	
CC(C)OC(=O)[C@@H](C)NP(=O)(OC[C@@H]1C=C[C@H](n2cnc3c(NC4CC4)nc(N)nc32)C1)Oc1ccccc1 (stereo partly specified)	17 µM		0.05 µM		0.05 µM	0.26 µM	13 µM		0.2 µM	4.6 µM	0.55 µM	
C[C@@H](NP(=O)(O)OC[C@@H]1C=C[C@H](n2cnc3c(NC4CC4)nc(N)nc32)C1)C(=O)O	11 µM		1.2 µM			3.4 µM	8.6 µM		6.6 µM	2.1 µM	5 µM	half-life [9]: 0.8 h; Tmax [15]: 1.3 h; AUC [16]: 2.6 µM·h; AUC [17]: 9.2 µM·h; T1/2 [18]: Not Active
